# Test results published in ChEMBL document CHEMBL1147340, “1H- and 13C-nmr assignments of phyllanthin and hypophyllanthin: lignans that enhance cytotoxic responses with cultured multidrug-resistant cells” (J Nat Prod, 1993).
# Key:
# Col2 = test: Cytotoxicity against human Col2 cells after 2 to 4 days by SRB assay; format: functional; details: read-out: ED50 (the source's name)
# Procedure, shortened: (§1)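 Test compounds in 10% DMSO added to cell suspensions and incubated 2–4 days at 37° (100% humidity, 5% CO2). Cells fixed with cold 50% TCA for 1 h at 4°, stained with sulforhodamine B, washed with 1% HOAc and solubilized in 10 mM Tris base. OD read at 515 nm; percent growth calculated relative to controls. Top concentration tested 20 μg/ml.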
# [1] = (§2) Displacement of [3H]vinblastine from p-glycoprotein in multidrug-resistant human KBV1 cell membrane vesicles by liquid scintillation counting; format: cell membranes
# Procedure, shortened: (§3)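 Membrane vesicles were made from KB-V1 cells by homogenization, a 35% sucrose cushion and 100,000 × g pelleting. Incubated 20 min at room temperature, then filtered onto BSA-prewashed glass fiber. Nonspecific binding taken with 1 mM unlabeled vinblastine. Read by scintillation counting and expressed as percent.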
# A-431 = test: Cytotoxicity against human A431 cells after 2 to 4 days by SRB assay; format: functional; details: read-out: ED50 (the source's name); procedure, shortened: as §1
# P388 = test: Cytotoxicity against mouse P388 cells after 2 to 4 days by SRB assay; format: functional; details: read-out: ED50 (the source's name); procedure, shortened: as §1
# [2] = Cytotoxicity against multidrug-resistant human KBV1 cells after 2 to 4 days by SRB assay in absence of vinblastine; format: functional; details: KB-V1, read-out: ED50 (the source's name)
# Procedure, shortened: (§4)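 SRB growth assay on KB-V1 cells (compounds in 10% DMSO, 2–4 days at 37°, 5% CO2, TCA fixation, OD 515 nm, percent growth versus controls). Cells were given a range of compound concentrations, either alone or together with 1 μg/ml vinblastine.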
# [3] = Cytotoxicity against human LUC1 cells after 2 to 4 days by SRB assay; format: functional; details: read-out: ED50 (the source's name); procedure, shortened: as §1
# SK-MEL-2 = test: Cytotoxicity against human SK-MEL-2 cells after 2 to 4 days by SRB assay; format: functional; details: read-out: ED50 (the source's name); procedure, shortened: as §1
# [4] = Cytotoxicity against human BCA1 cells after 2 to 4 days by SRB assay; format: functional; details: read-out: ED50 (the source's name); procedure, shortened: as §1
# ZR-75-1 = test: Cytotoxicity against human ZR-75-1 cells after 2 to 4 days by SRB assay; format: functional; details: read-out: ED50 (the source's name); procedure, shortened: as §1
# [5] = Cytotoxicity against multidrug-resistant human KBV1 cells after 2 to 4 days by SRB assay in presence of vinblastine; format: functional; details: KB-V1, read-out: ED50 (the source's name); procedure, shortened: as §4
# LNCaP = test: Cytotoxicity against human LNCAP cells after 2 to 4 days by SRB assay; format: functional; details: read-out: ED50 (the source's name); procedure, shortened: as §1
# [6] = Cytotoxicity against drug-sensitive human KB3 cells after 2 to 4 days by SRB assay; format: functional; details: read-out: ED50 (the source's name); procedure, shortened: as §1
# KBV1 = test: as §2; format: cell membranes; procedure, shortened: as §3
# [7] = Cytotoxicity against multidrug-resistant human KBV1 cells at 1 ug/mL after 2 to 4 days by SRB assay in presence of vinblastine; format: functional; details: KB-V1, read-out: ED50 (the source's name)
IC50 [1] [µg/mL],Structure (SMILES),EC50 (Col2) [µg/mL],EC50 (A-431) [µg/mL],EC50 (P388) [µg/mL],EC50 [2] [µg/mL],EC50 [3] [µg/mL],EC50 (SK-MEL-2) [µg/mL],EC50 [4] [µg/mL],EC50 (ZR-75-1) [µg/mL],EC50 [5] [µg/mL],EC50 (LNCaP) [µg/mL],EC50 [6] [µg/mL],ED50 (KBV1),EC50 [7] [µg/mL]
> 160,COC[C@@H]1Cc2cc(OC)c3c(c2[C@H](c2ccc(OC)c(OC)c2)[C@H]1COC)OCO3 [HYPOPHYLLANTHIN],> 20,> 20,> 20,> 20,> 20,> 20,> 20,> 20,3.8,> 20,> 20,,
28,COC[C@H](Cc1ccc(OC)c(OC)c1)[C@H](COC)Cc1ccc(OC)c(OC)c1 [PHYLLANTHIN],> 20,> 20,> 20,9,> 20,> 20,> 20,> 20,,> 20,> 20,Dose-dependent effect,2.1
